According to ChEMBL document CHEMBL1671684, “In vitro resistance profile of the hepatitis C virus NS3/4A protease inhibitor TMC435” (Antimicrob Agents Chemother, 2010):

Legend:
Hepatitis C virus [1] = assay: Antiviral activity against Hepatitis C virus subtype 1b expressing NS3 Q80R and R155K mutant infected in HuH7 cells after 48 hrs by luciferase reporter assay; format: functional, organism-based, Hepacivirus hominis; conditions: genotype 1b, Huh-7, 48 h
In short: (§1)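 Genotype 1b con1 subgenomic bicistronic replicon (clone ET) with luciferase reporter and adaptive mutations E1202G, T1280I, K1846T, carrying site-directed NS3 single or double mutations. 10 μg wild-type or mutant replicon RNA electroporated into Huh7-lunet cells, seeded 4,000 cells/well over a nine-point inhibitor dilution series, 48 h at 37°C, 5% CO2, then luminescence read. EC50 taken as median of individual experiments; fold change relative to parental replicon EC50.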

Hepatitis C virus [2] = assay: Antiviral activity against Hepatitis C virus subtype 1b expressing NS3 R155I mutant infected in HuH7 cells after 48 hrs by luciferase reporter assay; format: functional, organism-based, Hepacivirus hominis; conditions: genotype 1b, Huh-7, 48 h; in short: as §1
Hepatitis C virus [3] = assay: Ratio of EC50 for Hepatitis C virus subtype 1b expressing NS3 F43V mutant to EC50 for Hepatitis C virus subtype 1b expressing WT NS3 infected in HuH7 cells after 48 hrs by luciferase reporter assay; format: functional, Hepacivirus hominis, genotype 1b, Huh-7
In short: (§2)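 Transient replicon assay: site-directed single or multiple NS3 mutations engineered into genotype 1b (con1, clone ET) subgenomic bicistronic replicon with luciferase reporter and adaptive mutations E1202G, T1280I, K1846T. Huh7-lunet cells electroporated with 10 μg wild-type or mutant replicon RNA, seeded 4,000 cells/well with nine-point inhibitor dilution; 48 h, 37°C, 5% CO2; luminescence read-out. EC50 as median of individual experiments; fold change versus parental replicon EC50.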

Hepatitis C virus [4] = assay: Ratio of EC50 for Hepatitis C virus subtype 1b expressing NS3 A156G mutant to EC50 for Hepatitis C virus subtype 1b expressing WT NS3 infected in HuH7 cells after 48 hrs by luciferase reporter assay; format: functional, Hepacivirus hominis, genotype 1b, Huh-7; in short: as §1
Hepatitis C virus [5] = assay: Ratio of EC50 for Hepatitis C virus subtype 1b expressing NS3 V36L mutant to EC50 for Hepatitis C virus subtype 1b expressing WT NS3 infected in HuH7 cells after 48 hrs by luciferase reporter assay; format: functional, Hepacivirus hominis, genotype 1b, Huh-7; in short: as §2
Hepatitis C virus [6] = assay: Antiviral activity against Hepatitis C virus subtype 1b expressing NS3 Q80G mutant infected in HuH7 cells after 48 hrs by luciferase reporter assay; format: functional, organism-based, Hepacivirus hominis; conditions: genotype 1b, Huh-7, 48 h; in short: as §1
Hepatitis C virus [7] = assay: Ratio of EC50 for Hepatitis C virus subtype 1b expressing NS3 F43I mutant to EC50 for Hepatitis C virus subtype 1b expressing WT NS3 infected in HuH7 cells after 48 hrs by luciferase reporter assay; format: functional, Hepacivirus hominis, genotype 1b, Huh-7; in short: as §2
Hepatitis C virus [8] = assay: Antiviral activity against Hepatitis C virus subtype 1b expressing WT NS3 infected in HuH7 cells after 48 hrs by luciferase reporter assay; format: functional, organism-based, Hepacivirus hominis; conditions: genotype 1b, Huh-7, 48 h
In short: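 Huh7-lunet cells were electroporated with 10 μg wild-type genotype 1b subgenomic replicon RNA (clone ET; luciferase reporter; E1202G, T1280I, K1846T). They were seeded at 4,000 cells/well over a nine-point compound dilution series. After 48 h at 37°C, 5% CO2, luciferase reagent was added 1:1, followed by 10–20 min in the dark and a luminescence read. EC50 is the median of individual-experiment EC50s.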

Hepatitis C virus [9] = assay: Ratio of EC50 for Hepatitis C virus subtype 1b expressing NS3 Q80R and D168A mutant to EC50 for Hepatitis C virus subtype 1b expressing WT NS3 infected in HuH7 cells after 48 hrs by luciferase reporter assay; format: functional, Hepacivirus hominis, genotype 1b, Huh-7; in short: as §2
Hepatitis C virus [10] = assay: Antiviral activity against Hepatitis C virus subtype 1b expressing NS3 V36A mutant infected in HuH7 cells after 48 hrs by luciferase reporter assay; format: functional, organism-based, Hepacivirus hominis; conditions: genotype 1b, Huh-7, 48 h; in short: as §1
Hepatitis C virus [11] = assay: Antiviral activity against Hepatitis C virus subtype 1b expressing NS3 Q80K and R155K mutant infected in HuH7 cells after 48 hrs by luciferase reporter assay; format: functional, organism-based, Hepacivirus hominis; conditions: genotype 1b, Huh-7, 48 h; in short: as §1
Hepatitis C virus [12] = assay: Ratio of EC50 for Hepatitis C virus subtype 1b expressing NS3 R155T mutant to EC50 for Hepatitis C virus subtype 1b expressing WT NS3 infected in HuH7 cells after 48 hrs by luciferase reporter assay; format: functional, Hepacivirus hominis, genotype 1b, Huh-7; in short: as §2
Hepatitis C virus [13] = assay: Antiviral activity against Hepatitis C virus subtype 1b expressing NS3 R155M mutant infected in HuH7 cells after 48 hrs by luciferase reporter assay; format: functional, organism-based, Hepacivirus hominis; conditions: genotype 1b, Huh-7, 48 h; in short: as §1
Hepatitis C virus [14] = assay: Antiviral activity against Hepatitis C virus subtype 1b expressing NS3 Q80R and D168A mutant infected in HuH7 cells after 48 hrs by luciferase reporter assay; format: functional, organism-based, Hepacivirus hominis; conditions: genotype 1b, Huh-7, 48 h; in short: as §1
Hepatitis C virus [15] = assay: Ratio of EC50 for Hepatitis C virus subtype 1b expressing NS3 A156T mutant to EC50 for Hepatitis C virus subtype 1b expressing WT NS3 infected in HuH7 cells after 48 hrs by luciferase reporter assay; format: functional, Hepacivirus hominis, genotype 1b, Huh-7; in short: as §1
Hepatitis C virus [16] = assay: Antiviral activity against Hepatitis C virus subtype 1b expressing NS3 A156V mutant infected in HuH7 cells after 48 hrs by luciferase reporter assay; format: functional, organism-based, Hepacivirus hominis; conditions: genotype 1b, Huh-7, 48 h; in short: as §1
Hepatitis C virus [17] = assay: Antiviral activity against Hepatitis C virus subtype 1b expressing NS3 Q80K mutant infected in HuH7 cells after 48 hrs by luciferase reporter assay; format: functional, organism-based, Hepacivirus hominis; conditions: genotype 1b, Huh-7, 48 h; in short: as §1
Hepatitis C virus [18] = assay: Antiviral activity against Hepatitis C virus subtype 1b expressing NS3 V36L mutant infected in HuH7 cells after 48 hrs by luciferase reporter assay; format: functional, organism-based, Hepacivirus hominis; conditions: genotype 1b, Huh-7, 48 h; in short: as §1
Hepatitis C virus [19] = assay: Antiviral activity against Hepatitis C virus subtype 1b expressing NS3 D168E mutant infected in HuH7 cells after 48 hrs by luciferase reporter assay; format: functional, organism-based, Hepacivirus hominis; conditions: genotype 1b, Huh-7, 48 h; in short: as §1
Hepatitis C virus [20] = assay: Antiviral activity against Hepatitis C virus subtype 1b expressing NS3 R109K mutant infected in HuH7 cells after 48 hrs by luciferase reporter assay; format: functional, organism-based, Hepacivirus hominis; conditions: genotype 1b, Huh-7, 48 h; in short: as §1
Hepatitis C virus [21] = assay: Antiviral activity against Hepatitis C virus subtype 1b expressing NS3 F43I mutant infected in HuH7 cells after 48 hrs by luciferase reporter assay; format: functional, organism-based, Hepacivirus hominis; conditions: genotype 1b, Huh-7, 48 h; in short: as §1
Hepatitis C virus [22] = assay: Antiviral activity against Hepatitis C virus subtype 1b expressing NS3 D168A mutant infected in HuH7 cells after 48 hrs by luciferase reporter assay; format: functional, organism-based, Hepacivirus hominis; conditions: genotype 1b, Huh-7, 48 h; in short: as §1
Hepatitis C virus [23] = assay: Antiviral activity against Hepatitis C virus subtype 1b expressing NS3 Q80R mutant infected in HuH7 cells after 48 hrs by luciferase reporter assay; format: functional, organism-based, Hepacivirus hominis; conditions: genotype 1b, Huh-7, 48 h; in short: as §1
Hepatitis C virus [24] = assay: Antiviral activity against Hepatitis C virus subtype 1b expressing NS3 Q80R and D168E mutant infected in HuH7 cells after 48 hrs by luciferase reporter assay; format: functional, organism-based, Hepacivirus hominis; conditions: genotype 1b, Huh-7, 48 h; in short: as §1
Hepatitis C virus [25] = assay: Ratio of EC50 for Hepatitis C virus subtype 1b expressing NS3 F43S mutant to EC50 for Hepatitis C virus subtype 1b expressing WT NS3 infected in HuH7 cells after 48 hrs by luciferase reporter assay; format: functional, Hepacivirus hominis, genotype 1b, Huh-7; in short: as §2
Hepatitis C virus [26] = assay: Antiviral activity against Hepatitis C virus subtype 1b expressing NS3 A156G mutant infected in HuH7 cells after 48 hrs by luciferase reporter assay; format: functional, organism-based, Hepacivirus hominis; conditions: genotype 1b, Huh-7, 48 h; in short: as §1
Hepatitis C virus [27] = assay: Ratio of EC50 for Hepatitis C virus subtype 1b expressing NS3 Q80L mutant to EC50 for Hepatitis C virus subtype 1b expressing WT NS3 infected in HuH7 cells after 48 hrs by luciferase reporter assay; format: functional, Hepacivirus hominis, genotype 1b, Huh-7; in short: as §2
Hepatitis C virus [28] = assay: Antiviral activity against Hepatitis C virus subtype 1b expressing NS3 R155G mutant infected in HuH7 cells after 48 hrs by luciferase reporter assay; format: functional, organism-based, Hepacivirus hominis; conditions: genotype 1b, Huh-7, 48 h; in short: as §1
Hepatitis C virus [29] = assay: Ratio of EC50 for Hepatitis C virus subtype 1b expressing NS3 D168A mutant to EC50 for Hepatitis C virus subtype 1b expressing WT NS3 infected in HuH7 cells after 48 hrs by luciferase reporter assay; format: functional, Hepacivirus hominis, genotype 1b, Huh-7; in short: as §1
Hepatitis C virus [30] = assay: Ratio of EC50 for Hepatitis C virus subtype 1b expressing NS3 F43S and D168E mutant to EC50 for Hepatitis C virus subtype 1b expressing WT NS3 infected in HuH7 cells after 48 hrs by luciferase reporter assay; format: functional, Hepacivirus hominis, genotype 1b, Huh-7; in short: as §2

Row | SMILES | Ratio EC50 (Hepatitis C virus [4]) | Ratio EC50 (Hepatitis C virus [5]) | EC50 (Hepatitis C virus [6]) [nM] | EC50 (Hepatitis C virus [8]) [nM] | EC50 (Hepatitis C virus [11]) [nM] | Ratio EC50 (Hepatitis C virus [12]) | EC50 (Hepatitis C virus [13]) [nM] | Ratio EC50 (Hepatitis C virus [15]) | EC50 (Hepatitis C virus [16]) [nM] | EC50 (Hepatitis C virus [17]) [nM] | EC50 (Hepatitis C virus [18]) [nM] | EC50 (Hepatitis C virus [19]) [nM] | EC50 (Hepatitis C virus [20]) [nM] | EC50 (Hepatitis C virus [22]) [nM] | EC50 (Hepatitis C virus [23]) [nM] | Ratio EC50 (Hepatitis C virus [25]) | EC50 (Hepatitis C virus [26]) [nM] | EC50 (Hepatitis C virus [28]) [nM] | Ratio EC50 (Hepatitis C virus [29]) | further results
1 | COc1ccc2c(O[C@@H]3C[C@H]4C(=O)N[C@]5(C(=O)O)C[C@H]5/C=C\CCCCC[C@H](NC(=O)OC5CCCC5)C(=O)N4C3)cc(-c3csc(NC(C)C)n3)nc2c1 [CILUPREVIR] | 12 | 1 | 3 | 0.8 | 705 | 562 | 84 | 1344 | 1520 | 1 | 1.4 | 40 | 1.4 | 304 | 1.4 | 0.9 | 22 | 1000 | 339 | EC50 (Hepatitis C virus [1]): 707 nM; EC50 (Hepatitis C virus [2]): 29 nM; Ratio EC50 (Hepatitis C virus [3]): 0.5; Ratio EC50 (Hepatitis C virus [7]): 0.5; Ratio EC50 (Hepatitis C virus [9]): 1827; EC50 (Hepatitis C virus [10]): 1 nM; EC50 (Hepatitis C virus [14]): 1040 nM; EC50 (Hepatitis C virus [21]): 0.4 nM; EC50 (Hepatitis C virus [24]): 87 nM; Ratio EC50 (Hepatitis C virus [27]): 1.2; Ratio EC50 (Hepatitis C virus [30]): 12
2 | CCC[C@H](NC(=O)[C@@H]1[C@H]2CCC[C@H]2CN1C(=O)[C@@H](NC(=O)[C@@H](NC(=O)c1cnccn1)C1CCCCC1)C(C)(C)C)C(=O)C(=O)NC1CC1 [TELAPREVIR] | 0.6 | 3.1 | 202 | 150 | 2960 | 74 | 4110 | 105 | 15500 | 147 | 300 | 113 | 66 | 46 | 216 | 6.1 | 58 | 9630 | 0.4 | 
